This note sets out measurements from ChEMBL document CHEMBL4715824, “Chemical Proteomic Characterization of a Covalent KRASG12C Inhibitor” (ACS Med Chem Lett, 2018).

The species entered for assay [1] is Homo sapiens. Nature of the assay: Covalent inhibition of GDP bound His-tagged KRAS G12C/C51L/C80L/C118S mutant (1 to 169 residues) (unknown origin) expressed in Escherichia coli assessed as enzyme-compound adduct formation at Cys12 residue by measuring ratio of Kinact/Ki measured up to 20 mins by mass spectrometry analysis relative to ARS-853. The settings on record: time min <=20.

The subject of assay [2] is NCI-H23. Nature of the assay: Antiproliferative activity against human NCI-H23 cells harboring KRAS G12C mutant assessed as reduction in cell viability. The format is functional, cell-based.
Assay [3] deals with T1, Synaptic vesicle membrane protein VAT-1 homolog (Homo sapiens, UniProt Q99536).
T1 sequence (Q99536 whole entry): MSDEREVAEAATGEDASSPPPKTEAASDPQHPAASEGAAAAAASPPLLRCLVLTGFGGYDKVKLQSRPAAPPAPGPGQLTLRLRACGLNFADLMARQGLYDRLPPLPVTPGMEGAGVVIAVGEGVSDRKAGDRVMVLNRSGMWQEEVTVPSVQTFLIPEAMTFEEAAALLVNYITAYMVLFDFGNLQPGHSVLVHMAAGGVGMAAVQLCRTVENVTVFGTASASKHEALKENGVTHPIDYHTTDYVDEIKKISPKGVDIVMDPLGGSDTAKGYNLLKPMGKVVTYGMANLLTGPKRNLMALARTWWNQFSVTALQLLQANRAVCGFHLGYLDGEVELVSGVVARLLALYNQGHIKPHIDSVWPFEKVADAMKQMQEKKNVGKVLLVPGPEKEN
Nature of the assay: (§1) Covalent binding affinity to VAT1 at Cys residue in human NCI-H358 cells assessed as reduction of log2 H/L ratio for tryptic peptide […] incubated for 4 hrs followed by cell lysis and subsequently labelled with light thiol probe N-((S)-18-iodo-11-isopropyl-10,13,17-trioxo-3,6-dioxa-9,12,16-triazaoctadecyl)-6-((4R,5S)-5-methyl-2-oxoimidazolidin-4-yl)hexanamide and heavy thiol probe 4 for 1 hr under dark conditions followed by tryptic digestion for overnight and measured by discovery ABPP based nano LC-MS/MS analysis. In a few lines:
(§2)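 H358 cells were treated 4 h with DMSO, 0.08, 0.4, 2 or 10 μM, each paired with DMSO control cells, in biological duplicate. After lysis and denaturation, treated lysate took heavy thiol probe and control lysate took light probe. Lysates were combined equally, and probe-labelled tryptic peptides were streptavidin-enriched. Peptides were run twice by 180 min data-dependent nano LC-MS/MS. Hits needed log2 H/L below −0.776 (3σ) plus a dose-dependent decrease.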

Assay [4] deals with MIA PaCa-2. Nature of the assay: Antiproliferative activity against human MIA PaCa-2 cells harboring KRAS G12C mutant assessed as reduction in cell viability. It is filed as functional, cell-based.
In assay [5] the test system is GTPase KRas (Homo sapiens), P01116 [G12C]. Description: Covalent binding affinity to KRAS G12C mutant at Cys12 residue in human NCI-H358 cells assessed as reduction of log2 H/L ratio for tryptic peptide LVVVGACGVGK at 2 uM incubated for 4 hrs followed by cell lysis and subsequently labelled with light thiol probe N-((S)-18-iodo-11-isopropyl-10,13,17-trio …. It is filed as cell-based.

The target in assay [6] is T2, Peroxiredoxin-like 2A (Homo sapiens) (UniProt Q9BRX8).
T2 sequence (whole entry): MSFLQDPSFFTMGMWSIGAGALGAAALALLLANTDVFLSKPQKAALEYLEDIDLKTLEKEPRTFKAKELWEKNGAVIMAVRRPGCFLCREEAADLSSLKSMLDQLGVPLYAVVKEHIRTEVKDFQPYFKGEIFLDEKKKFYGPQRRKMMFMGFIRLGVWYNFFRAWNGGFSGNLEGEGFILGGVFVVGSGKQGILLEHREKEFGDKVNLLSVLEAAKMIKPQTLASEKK
Description: Covalent binding affinity to FAM213A in human NCI-H358 cells incubated for 4 hrs followed by cell lysis and subsequently labelled with light thiol probe N-((S)-18-iodo-11-isopropyl-10,13,17-trioxo-3,6-dioxa-9,12,16-triazaoctadecyl)-6-((4R,5S)-5-methyl-2-oxoimidazolidin-4-yl)hexanamide and heavy thiol probe 4 for 1 hr under dark conditions followed by tryptic digestion for overnight and measured by discovery ABPP based nano LC-MS/MS analysis.

The subject of assay [7] is NCI-H358. Nature of the assay: Antiproliferative activity against human NCI-H358 cells harboring KRAS G12C mutant assessed as reduction in cell viability. It is filed as functional, cell-based.
Assay [8] concerns the target T1, Synaptic vesicle membrane protein VAT-1 homolog. The assay is described as §1. In short, it runs like this:
as §2
The source holds these as a separate data set.

Assay [9] has as its system GTPase KRas (Homo sapiens), P01116 [G12C]. Nature of the assay: (§3) Covalent binding affinity to KRAS G12C mutant at Cys12 residue in human NCI-H358 cells assessed as reduction of log2 H/L ratio for tryptic peptide […] incubated for 4 hrs followed by cell lysis and subsequently labelled with light thiol probe N-((S)-18-iodo-11-isopropyl-10,13,17-trioxo-3,6-dioxa-9,12,16-triazaoctadecyl)-6-((4R,5S)-5-methyl-2-oxoimidazolidin-4-yl)hexanamide and heavy thiol probe 4 for 1 hr under dark conditions followed by tryptic digestion for overnight and measured by discovery ABPP based nano LC-MS/MS analysis. In short, it runs like this:
as §2

Assay [10] addresses GTPase KRas (Homo sapiens, UniProt P01116, G12C). The assay is described as §3. In a few lines:
as §2

Assay [11] concerns the target T3, Heme oxygenase 2 (Homo sapiens) (UniProt P30519).
T3 sequence (whole entry): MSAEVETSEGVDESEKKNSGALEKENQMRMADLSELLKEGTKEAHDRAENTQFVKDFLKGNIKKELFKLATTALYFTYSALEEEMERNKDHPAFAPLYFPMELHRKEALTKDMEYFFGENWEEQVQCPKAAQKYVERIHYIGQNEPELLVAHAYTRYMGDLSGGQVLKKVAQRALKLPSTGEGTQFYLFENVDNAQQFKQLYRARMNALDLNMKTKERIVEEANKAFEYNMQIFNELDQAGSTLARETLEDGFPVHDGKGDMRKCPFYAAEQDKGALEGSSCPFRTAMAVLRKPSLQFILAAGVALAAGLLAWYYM
Description: Covalent binding affinity to HMOX2 at Cys282 residue in human NCI-H358 cells assessed as log2 H/L ratio at 10 uM pretreated for 3 hrs followed by N-(((6S,7R)-7-(4-chloro-3-fluorophenyl)-1,4-oxazepan-6-yl)methyl)-2-hydroxyacetamide treatment for 3 hrs by competitive TMT click chemistry pull-down experiment based LC-MS/MS analysis. The format is cell-based. The settings on record: time 6.0 hrs. In short, it runs like this: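 H358 cells were pretreated with DMSO (n = 3) or 10 μM compound for 3 h, then 2 μM alkyne probe was added for another 3 h. Cells were lysed, clicked onto azide-agarose resin, digested, TMT-labelled and pooled. The pool was fractionated by high-pH HPLC and each fraction run twice by 60 min low-pH nano LC-MS/MS. Readout was log2 compound/DMSO normalized reporter intensity, with a least-squares means test and FDR adjustment.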

Activity calls are given as the source filed them. The rule behind the calls is not given here.

Consider `C=CC(=O)N1CCN(c2ncnc3c(F)c(-c4c(O)cccc4F)c(Cl)cc23)CC1`, for which the fold change (FC) in assay [1] is 6. Moreover, the IC50 in [2] is 700 nM; in assay [3], 4540 nM; in assay [4], 120 nM; in assay [7], 640 nM; in assay [8], 4480 nM; in [10] it was 1590 nM. Besides, the result in assay [5] was Active. The result in [6] was inactive. Also, in assay [9], the inhibition entry is “Dose-dependent effect”. In addition, the Ratio in assay [11] was -0.3.
